This sample holds only a part of the variants without activity.
B1: tRNA (parent)
chain: GUUCCGUUGGCGUAAUGGUAACGCGUCUCCCUCCUAAGGAGAAGACUGCGGGUUCGAGUCCCGUACGGAACG

Variants of: B1
Test: yeast fitness relative to wild type (ratio to wild type); higher = fitter; tRNA-Arg(CCU), competitive growth, 37 C, YPD
Method in brief: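 Variants of the tRNA-Arg(CCU) gene were chemically synthesised with a 3% per-site mutation rate across 69 sites and placed at the native genomic locus in Saccharomyces cerevisiae. Six parallel replicates of the pooled strains were competed in YPD at 37°C for 24 hours, and gene amplicons from the start and end populations were read by 100-nucleotide paired-end sequencing. Darwinian fitness relative to wild type was derived from changes in genotype frequencies. Genotypes required ≥ 100 starting reads, and estimates < 0.5 were set to 0.5.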

Row | Variant | yeast fitness
1 | GUUCGGUCGGCGUAAUGGUGACGCGUCUCCCUCCUAAGGAGAUGACUGCGAGUUCGAGUCCCGUCCGGAACG | ≤ 0.5
2 | GUUCGGCUGGCGUAAUGGUAACGCGUCUCCCUCCUAAGGAGAAGACUGCGGAUUCGAGUCCCGUACGGAACG | ≤ 0.5
3 | GUUCGGUAGGCGUAAUGGUCACGCGUCUCCCUCCUAAGGAGACGAAUGCGGGUUCGAGUCCCGUACGGAACG | ≤ 0.5
4 | GUUCGGGUGGCGUAAUGGUAACGCGUCUCCCUACUAAGGAGAAGACUGCGGGUUCGAGUCCCGUACGGAUCG | 0.57
5 | GUUCGGUCGGCGUAAUGGUAACGCGUGUCCCUGCAAAGGAGAAGACUGCGGGUUCGAGUCCCGUACGGAACG | ≤ 0.5
6 | GUUCGGUAGGCGUAAUGGUAACGCGUCUCCCUCCUAAGGACAAGACAGCGGGUUCGAGUCCCGUACGGAACG | 0.605
7 | GUUCGGUCGGAGUAAUGGUAACGCGCCUCCCUCCCAAGGAGAAGACUGCCGAUUCGAGUCCCGUACGGAACG | 0.634
8 | GUUCGGGUGGCGUAAUGGUAACGCGUCUCCCCCCUAAGGAGAAGACUGCGGGUUCGAGUCCCGUACGGAACG | 0.604
9 | GUUCGGAUGGCGUUAUGGUAACGCGUCUCCCUCCUAAGGAGAAGACUGCGGGUUCGAGUCCCGUACGGAACG | 0.624
10 | GUUCGGUUGGCGUAAUGGUAACGCGUCUCCCUCCUAAGGAGAAGACUGCGGGUUCGAGUCCCCUACGGAACG | 0.626
11 | GUUCGGUUGGCGUAAUGGUAACGCGUCUCCCUCCUAAGGAGAAGACUGCGGGUUCGAGUCCCAUACGGAACG | 0.843
12 | GUUCGGGUGGCGUAAUGGUAACGCGUCUCCCUACUAAGGAGAAGACUGCGGGUUCGAGUCCCGUACGGAACG | 0.519
13 | GUUCGGUUGGCGUAAUGGUAACGCGUCUCCCUCCUAAGGAGAAGACUGCGGGUUCGAGUCCCGUACGCGACG | 0.54
14 | GUUCGGAUGGCGUAAUGGUCACGCGUCUCCCUCCUAAGGAGAAGACUGCGGGUUCGAGUCCCGUACGCAACG | ≤ 0.5
15 | GUUCGGUUGGCGUAAUGGUAACGCGUCUCCCUCCUAAGGAGAAGACUGCGGGUUCGAGUCCCAUACGGCACG | 0.614
16 | GUUCGGUUGGCGUAAUGGUAACGCGUCUCCCUCCUAAGGAGAAGACUGCGCGUUCGAGUCCCGUCCGGAACG | ≤ 0.5
17 | GUUCGGUCGGCGUAGUGCUAACGCGUCUCCCUCCUAAGGAGAAGACUGCGGGUUCGAGUCCUGUACGGAACG | ≤ 0.5
18 | GUUCGGGUGGCGUAAUGGUAACGCGUCUCCCUGCUAAGGAGAAGACUGCGGGUUCGAGUCCCGUACGGAUCG | ≤ 0.5
19 | GUUCGGGUGGCGUAAUGGUGACGCGUCUCCCUCCUAAGGAGAAGACUGCGGGUUCGAGUCCCGUACGGAACG | ≤ 0.5

Row | Variant | yeast fitness
20 | GUUCGGCUGGCGUAAUGGUAACGCGUCUCCCUCCUAAGGAGAAGACUGCGGGUACGAGUCUCGUACGGAACG | 0.557
21 | GUUCGGCUGGGGUAAUGGUAACGCGUCUCCCUCCUAAGGGGAAGACUGCGGGUUCGUGUCCCGUACGGAACG | 0.542
22 | GUUCGGGUGGCGUAAUGGUAACGCGUCUCCCUCCUAAGGAGAAGACUGCGGGUUCGGGUCCCGUACGGAACG | ≤ 0.5
23 | GUUCGGAUGGCGUAAUGGUAACGCGUCUCCCUCCUAAGGAGCAGACUGCGGGUUCGAGUCCCGUACGGAACG | ≤ 0.5
24 | GUUCGGCUGGGGUAAUGGUAACGCGUCUCCCUCCUAAGGGGAAGACUGCGGGUUCGUGUCCCGUACGGAUCG | ≤ 0.5
25 | GUUCGGGUGGCGUAAUGGUAACGCGUCUCCCUACUAAGGAGAAGACUGCGGGUUCGAGUCCCGUCCGGAACG | ≤ 0.5
26 | GUUCGGUUGGCGUAAUGGUAACGCGUCUCCCUCCUAAGGAGAAGACUGCGGGUUCAAGUCCCGUACGGAACG | 0.975
27 | GUUCGGAUGGUGUAAUGGUAACGCGUCUCCAUCCUAAGGAGAAGCCUGCGGGUUCGAGUCCCGUACGGAACG | ≤ 0.5
28 | GUUCGGCUGGCGUAAUGGUAACGCGUCUCCCUCCUAAGGAGAAGACUGCGGGUUCAUGUCCGGUACGGAACG | ≤ 0.5
29 | GUUCGGUUGGCGUAAUGGUAACGCGUCUCCCUCCUAAGGAGAAGACUGCGGCUUCGAGUCCCGUAUGGAACG | ≤ 0.5
30 | GUUCGGUUGGCGUAAUGGUAACGCGUCUCCCUCCUAAGGAGAAGACUGCGGGUUCGAGUCCCGUACGUAACG | 0.678
31 | GUUCGGUUGGCGUAAUGGUAACGCGUCUCCCUCCUAAGGAGAAGACUGCGCGUUCGAGUCGCGUAUGGAACG | ≤ 0.5
32 | GUUCGGGUGGCGUCAUGGAAACGCGUCUCCCUCCUAAGGAGAAGACUGCGGGUUCGACUCCCGUACGGAACG | 0.584
33 | GUUCGGUUGGCGUAAUGGUAACGCGUCUCCCUCCUAAGGAGAAGACUGCGGGUUCGAAUCCCGUACGGAACG | 0.957
34 | GUUCGGAUGGCGUAAUGGUCACGCGUCUCCCUCCUAAGGAGAAGAUUGCGGGUUCGAGUCCCGUACGGAACG | ≤ 0.5
35 | GUUCGGCUGGCGUAAUGGUUACGCGUCUCCCUCCUAAGGAGAGGACUGCGGGUUCGAGUCCCGUACGGAACG | ≤ 0.5
36 | GUUCGGCUGGCGUAAUGGUAACGCGUCUCCCUCAUAAGGAGAAGACUGCGGGUUCGAGUCCCGUACGGAACG | ≤ 0.5
37 | GUUCGGUCGGCGUAGUGGUAACGCGUCUACCUCCUAAGAAGAAGACUGCGGGUUCGAGUCCCGUACGGAACG | ≤ 0.5
38 | GUUCGGAUGGCGUAAUGGUGACGCGUCUCCCUCCUAAGGAGAAGACGGCCCGUUCGAGUCCCGUACGGAACG | ≤ 0.5

From the RNAGym collection of RNA variant scans (doi:10.1126/science.aae0568)
